Residue numbers refer to the chain shown, from its start. “Also recorded” adds a separate entry of the source.
Experiments:
[1] = test system: SHP2; conditions: read-out: IC50 against SHP2; previous study; ref 22 (Liu et al.); cited from earlier work
[2] = biological target: T1, SHP2-PTP^Q510A (Homo sapiens, UniProt Q06124, Q510A); experiment: BLI assay, SHP2-PTP^Q510A; format: binding
T1 sequence (Q06124 237-529 Q510A): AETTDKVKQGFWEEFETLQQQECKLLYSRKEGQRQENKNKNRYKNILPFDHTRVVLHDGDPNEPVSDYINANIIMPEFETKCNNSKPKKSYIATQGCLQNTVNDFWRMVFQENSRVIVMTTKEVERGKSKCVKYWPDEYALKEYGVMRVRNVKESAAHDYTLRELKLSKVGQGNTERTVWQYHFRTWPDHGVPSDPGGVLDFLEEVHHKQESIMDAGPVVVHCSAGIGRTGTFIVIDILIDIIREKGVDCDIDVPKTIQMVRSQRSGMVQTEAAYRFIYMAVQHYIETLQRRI

[3] = test system: p-ERK in H1975 cells; experiment: ERK phosphorylation in cells; format: cell-based; conditions: 10 μM
Outline: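 H1975 cells, grown in RPMI-1640 with 10% FBS, were exposed to 10 μM compound and lysed in RIPA buffer with phosphatase and protease inhibitors. Proteins were separated and transferred. Blots were probed overnight at 4 °C with antibodies to p-ERK1/2, total ERK and β-actin diluted in 5% BSA, then developed by enhanced chemiluminescence.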

[4] = biological target: T2, PTPN12 (PTP-PEST) (Homo sapiens, UniProt Q05209); experiment: Phosphatase selectivity, PTPN12; format: biochemical
T2 sequence (Q05209 1-305): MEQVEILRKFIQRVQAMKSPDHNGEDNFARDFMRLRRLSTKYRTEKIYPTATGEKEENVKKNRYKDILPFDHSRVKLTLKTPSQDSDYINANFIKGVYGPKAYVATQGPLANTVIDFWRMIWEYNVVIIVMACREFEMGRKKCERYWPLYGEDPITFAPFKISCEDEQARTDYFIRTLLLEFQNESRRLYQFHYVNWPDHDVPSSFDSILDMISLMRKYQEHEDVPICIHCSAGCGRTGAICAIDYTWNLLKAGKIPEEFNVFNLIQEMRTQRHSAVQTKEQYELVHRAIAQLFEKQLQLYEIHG

[5] = biological target: PTPRA (RPTPα) (Homo sapiens, UniProt P18433); experiment: Phosphatase selectivity, PTPRA; format: biochemical
[6] = biological target: T3, SHP2-PTP^R465A (Homo sapiens, UniProt Q06124, R465A); experiment: BLI assay, SHP2-PTP^R465A; format: binding
T3 sequence (Q06124 237-529 R465A): T1 sequence (Q06124 237-529 Q510A) with R229A, A274Q

[7] = test system: NCI-H1975 cells; experiment: Colony formation assay; format: cell-based; conditions: measured 10 days after compound treatment
Outline: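 About 10^3 H1975 cells per well in RPMI-1640 with 10% FBS were allowed to adhere overnight and treated the next day. Medium and compound were renewed every 3–4 days. When untreated wells reached confluence, colonies were fixed with formaldehyde, stained with 0.2% crystal violet and scanned.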

[8] = biological target: T4, PTPN1 (PTP1B) (Homo sapiens, UniProt P18031); experiment: Phosphatase selectivity, PTPN1; format: biochemical
T4 sequence (P18031 1-321): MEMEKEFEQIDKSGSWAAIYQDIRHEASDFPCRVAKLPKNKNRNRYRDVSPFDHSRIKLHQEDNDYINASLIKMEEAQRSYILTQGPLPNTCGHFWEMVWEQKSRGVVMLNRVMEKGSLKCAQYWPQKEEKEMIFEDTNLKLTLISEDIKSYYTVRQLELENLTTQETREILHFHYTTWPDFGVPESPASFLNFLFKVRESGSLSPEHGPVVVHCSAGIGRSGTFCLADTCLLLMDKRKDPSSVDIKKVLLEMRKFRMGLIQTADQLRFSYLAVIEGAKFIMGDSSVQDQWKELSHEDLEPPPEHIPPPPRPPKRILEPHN

[9] = biological target: T5, SHP2-FL (Homo sapiens, UniProt Q06124); experiment: SHP2-FL inhibition assay; format: biochemical
T5 sequence (Q06124 1-525): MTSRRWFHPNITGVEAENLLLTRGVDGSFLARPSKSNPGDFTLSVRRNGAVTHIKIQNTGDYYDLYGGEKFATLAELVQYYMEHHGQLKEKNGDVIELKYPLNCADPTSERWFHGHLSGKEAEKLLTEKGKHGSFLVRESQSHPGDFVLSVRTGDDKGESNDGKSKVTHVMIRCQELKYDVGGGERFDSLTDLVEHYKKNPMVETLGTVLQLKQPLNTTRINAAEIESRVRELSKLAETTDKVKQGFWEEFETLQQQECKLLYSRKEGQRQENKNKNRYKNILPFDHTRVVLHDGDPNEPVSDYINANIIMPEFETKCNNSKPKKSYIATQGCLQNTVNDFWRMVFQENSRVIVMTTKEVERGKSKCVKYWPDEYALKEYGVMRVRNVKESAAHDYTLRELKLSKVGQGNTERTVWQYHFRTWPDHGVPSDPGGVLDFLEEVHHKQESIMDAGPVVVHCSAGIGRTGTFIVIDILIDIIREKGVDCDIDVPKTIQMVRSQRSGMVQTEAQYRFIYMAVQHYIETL

[10] = biological target: T6, SHP2-PTP (Homo sapiens, UniProt Q06124); experiment: SHP2-PTP inhibition assay; format: biochemical; conditions: for IC50: IC50 (SHP2-PTP), DiFMUP substrate
T6 sequence (Q06124 237-529): T1 sequence (Q06124 237-529 Q510A) with A274Q

[11] = test system: NCI-H1975 cells; experiment: Cell proliferation assay; format: cell-based; conditions: CCK-8, day 3
Outline: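 About 1.5 × 10^3 H1975 cells per well, in RPMI-1640 with 10% FBS, were treated with compound at 0–50 μM. On day 3 CCK-8 reagent was added and optical density read. Untreated wells served for background correction.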

[12] = biological target: T7, SHP2^E76K (Homo sapiens, UniProt Q06124, E76K); experiment: Inhibition of oncogenic mutant SHP2^E76K; format: biochemical
T7 sequence (Q06124 1-525 E76K): T5 sequence (Q06124 1-525) with E76K

[13] = biological target: T8, SHP2^D61V (Homo sapiens, UniProt Q06124, D61V); experiment: Inhibition of oncogenic mutant SHP2^D61V; format: biochemical
T8 sequence (Q06124 1-525 D61V): T5 sequence (Q06124 1-525) with D61V

[14] = test system: H1975 xenograft; experiment: NCI-H1975 xenograft model; format: in vivo, BALB/c nude mice
Outline: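 Female BALB/c nude mice, five weeks old, received a subcutaneous H1975 suspension (5 × 10^6/mL) in the right flank. At a mean tumor volume of 50–100 mm3 they were randomised into three groups. Compound in 0.5% CMC-Na was given intragastrically at 20 mg/kg/day; controls received vehicle. Body weight and tumor volume were recorded every two days. Tumor sections were stained for Ki-67, and tumor lysates were immunoblotted for p-ERK. Data are mean ± SD with two-sided t-test.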

[15] = test system: SHP2 knockdown H1975 cells; experiment: Cell proliferation in SHP2 knockdown cells; format: cell-based; conditions: SHP2 siRNA treated H1975 cells versus H1975
[16] = biological target: PTPN6 (SHP1) (Homo sapiens, UniProt P29350); experiment: Phosphatase selectivity, PTPN6; format: biochemical
[17] = biological target: T9, LMWPTP (ACP1) (Homo sapiens, UniProt P24666); experiment: Phosphatase selectivity, LMWPTP; format: biochemical
T9 sequence (P24666 1-158): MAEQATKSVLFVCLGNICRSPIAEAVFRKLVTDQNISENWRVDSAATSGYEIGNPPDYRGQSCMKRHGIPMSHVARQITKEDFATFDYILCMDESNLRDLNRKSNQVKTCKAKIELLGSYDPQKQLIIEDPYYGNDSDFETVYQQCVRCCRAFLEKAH

[18] = biological target: T10, SHP2^T253M (Homo sapiens, UniProt Q06124, T253M); experiment: Inhibition of tunnel-site mutant SHP2^T253M; format: biochemical
T10 sequence (Q06124 1-525 T253M): T5 sequence (Q06124 1-525) with T253M

[19] = 20 mg/kg/day oral, versus vehicle

PTPRA (RPTPα), sequence (P18433 183-802): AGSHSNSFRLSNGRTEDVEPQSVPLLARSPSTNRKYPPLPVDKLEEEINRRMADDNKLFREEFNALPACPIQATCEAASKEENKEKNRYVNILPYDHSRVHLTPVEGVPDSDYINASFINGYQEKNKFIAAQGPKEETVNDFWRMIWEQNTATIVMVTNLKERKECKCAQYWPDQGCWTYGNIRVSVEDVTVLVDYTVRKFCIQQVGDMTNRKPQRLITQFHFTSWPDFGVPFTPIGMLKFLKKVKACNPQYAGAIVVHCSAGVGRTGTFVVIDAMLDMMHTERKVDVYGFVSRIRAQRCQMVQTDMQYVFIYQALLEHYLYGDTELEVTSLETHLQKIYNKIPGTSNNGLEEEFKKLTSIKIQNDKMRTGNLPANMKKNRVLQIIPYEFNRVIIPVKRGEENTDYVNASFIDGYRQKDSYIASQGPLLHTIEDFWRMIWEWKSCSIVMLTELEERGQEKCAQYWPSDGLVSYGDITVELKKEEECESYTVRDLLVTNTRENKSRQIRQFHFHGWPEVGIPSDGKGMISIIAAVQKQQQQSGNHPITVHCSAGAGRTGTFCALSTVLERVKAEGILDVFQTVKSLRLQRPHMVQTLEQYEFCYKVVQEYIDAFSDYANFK
PTPN6 (SHP1), sequence (P29350 1-597 isoform P29350-3): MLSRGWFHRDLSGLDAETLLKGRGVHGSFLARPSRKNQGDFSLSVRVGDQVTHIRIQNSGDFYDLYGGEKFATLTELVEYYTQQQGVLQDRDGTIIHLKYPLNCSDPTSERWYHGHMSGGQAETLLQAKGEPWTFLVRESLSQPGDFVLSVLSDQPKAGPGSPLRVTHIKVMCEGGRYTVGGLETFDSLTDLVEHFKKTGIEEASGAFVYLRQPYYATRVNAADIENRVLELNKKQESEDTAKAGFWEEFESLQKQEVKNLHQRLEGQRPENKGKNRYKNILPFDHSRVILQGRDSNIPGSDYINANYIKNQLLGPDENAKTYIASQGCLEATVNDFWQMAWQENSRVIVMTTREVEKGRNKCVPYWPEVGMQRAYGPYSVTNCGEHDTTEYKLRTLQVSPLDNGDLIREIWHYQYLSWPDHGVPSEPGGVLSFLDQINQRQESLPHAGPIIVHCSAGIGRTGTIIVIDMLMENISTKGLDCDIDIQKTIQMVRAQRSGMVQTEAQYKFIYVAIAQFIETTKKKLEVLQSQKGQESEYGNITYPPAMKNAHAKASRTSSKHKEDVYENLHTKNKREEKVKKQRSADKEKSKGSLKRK

C[C@H]1COC2=C1C(=O)C(=O)c1c2ccc2c1CCCC2(C)C [Cryptotanshinone]
IC50 [1]: 22.5 µM

Cc1cccc2c3c(ccc12)C1=C(C(=O)C3=O)[C@@H](C)CO1 [DHT, dihydrotanshinone I]
direct interaction with SHP2-PTP^Q510A (BLI) [2]: significantly abolished the direct interaction
ERK phosphorylation (Western blot) [3]: significant decrease
IC50 [4]: 32.1 ± 3.8 µM
IC50 [5]: 50.4 ± 5.3 µM
direct interaction with SHP2-PTP^R465A (BLI) [6]: significantly abolished the direct interaction
colony formation of NCI-H1975 cells [7]: significant suppression
IC50 [8]: 9.3 ± 0.94 µM
SHP2-FL inhibitory activity (in words) [9]: comparable inhibitory activity
fold higher inhibitory potency against SHP2 than cryptotanshinone ([10]; DiFMUP screening, versus cryptotanshinone): 4.7 fold
IC50 [10]: 1060 ± 210 nM
fold lower SHP2-PTP IC50 than tanshinone IIA ([10]; versus tanshinone IIA): 13 fold
proliferation of NCI-H1975 cells [11]: significant suppression
IC50 [12]: 1610 ± 260 nM
IC50 [13]: 1340 ± 360 nM
body weight change ([14]; 20 mg/kg/day oral, full treatment course): No body weight loss
Ki-67 staining in tumor tissue [14, 19]: reduced Ki-67 staining positive areas
MAPK phosphorylation in tumor tissue [14, 19]: marked decrease
tumor growth in NCI-H1975 xenograft ([14]; oral gavage 20 mg/kg daily, 20-day treatment, versus vehicle, 20 mg/kg): significant tumor growth suppression; also recorded: modest anti-tumor effect
sensitivity of SHP2-depleted H1975 cells (anti-proliferation) [15]: significantly lower sensitivity
IC50 [16]: 2500 ± 300 nM
IC50 [17]: > 100 µM

C[C@@H]1OCC2(CCN(c3cnc(Sc4ccnc(N)c4Cl)c(N)n3)CC2)[C@@H]1N [TNO155]
effect of SHP2^T253M mutation on efficacy (in words) [18]: eliminated the efficacy

Cc1coc2c1C(=O)C(=O)c1c-2ccc2c(C)cccc12 [Tanshinone I]
IC50 [10]: 3300 ± 1200 nM

Source: publication PMC12966599 (Journal of Pharmaceutical Analysis, 2025)
